Results: ChEMBL document CHEMBL3272095, “Synthesis and antiviral activity of 5- and 5'-substituted thymidine analogs” (J Med Chem, 1976)

Tests used:
Human alphaherpesvirus 1 [1] = experiment: Antiviral activity against Herpes simplex virus 1 infected in African green monkey Vero cells assessed as viral titer at 400 uM after 40 hrs by plaque formation assay relative to control; format: functional
Summary of the method: (§1)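 After a 1 h adsorption at 37 °C, inoculum was removed, cells were PBS-washed, and medium with or without compound was added. Incubation was 40 h at 37 °C. Cultures were freeze-thawed three times, and lysate yield was titrated by plaque assay on Vero. Pfu given as % of drug-free culture.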

[2] = Cytotoxicity against mouse Sarcoma 180 cells assessed as cell viability at 400 uM after 18 to 42 hrs relative to control
Vero = experiment: Cytotoxicity against African green monkey Vero cells assessed as inhibition of replication; format: cell-based; settings: chlorocebus sabaeus
Human alphaherpesvirus 1 [3] = experiment: Antiviral activity against Herpes simplex virus 1 infected in African green monkey Vero cells assessed as viral titer at 200 uM after 40 hrs by plaque formation assay relative to control; format: functional; summary of the method: as §1
[4] = Cytotoxicity against mouse Sarcoma 180 cells assessed as cell viability at 100 uM after 18 to 24 hrs relative to control; format: cell-based; settings: in the assay text read “18 to 42 hrs” for “18 to 24 hrs”, read-out: Activity
Summary of the method: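 Sarcoma 180 cells were grown in medium with horse serum at 37 °C under humidified 5% CO2–95% air, with a generation time of about 18 h. Compound was added to exponentially growing cultures at about 2 × 10^4 cells/ml. The increase in cell number was measured after 18 and 42 h, and percent inhibition was calculated relative to a drug-free control.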

| SMILES | Activity (Human alphaherpesvirus 1 [1]) [%] | viability at 400 µM [2] [%] | Activity (Vero) | Activity (Human alphaherpesvirus 1 [3]) [%] | viability at 100 µM [4] [%] |
| --- | --- | --- | --- | --- | --- |
| Cc1cn([C@H]2C[C@H](O)[C@@H](CN)O2)c(=O)[nH]c1=O | 3 | 100 | Non-toxic | – | – |
| NC[C@H]1O[C@@H](n2cc(Cl)c(O)nc2=O)C[C@@H]1O | 29 | 100 | Non-toxic | – | – |
| NC[C@H]1O[C@@H](n2cc(Br)c(O)nc2=O)C[C@@H]1O | – | – | Non-toxic | 1 | – |
| Cc1ccc(S(=O)(=O)OC[C@H]2O[C@@H](n3cc(Cl)c(=O)[nH]c3=O)C[C@@H]2O)cc1 | – | – | – | – | 65 |
| Cc1ccc(S(=O)(=O)OC[C@H]2O[C@@H](n3cc(Br)c(=O)[nH]c3=O)C[C@@H]2O)cc1 | – | – | – | – | 65 |
| [N-]=[N+]=NC[C@H]1O[C@@H](n2cc(Cl)c(=O)[nH]c2=O)C[C@@H]1O | 81 | 100 | – | – | – |
| [N-]=[N+]=NC[C@H]1O[C@@H](n2cc(Br)c(=O)[nH]c2=O)C[C@@H]1O | 54 | 100 | – | – | – |
| [N-]=[N+]=NC[C@H]1O[C@@H](n2cc(I)c(=O)[nH]c2=O)C[C@@H]1O | 60 | 100 | – | – | – |
| NC[C@H]1O[C@@H](n2ccc(=O)[nH]c2=O)C[C@@H]1O | 101 | 100 | – | – | – |
